The source of these data is ChEMBL document CHEMBL4038341, “Optimization of Allosteric With-No-Lysine (WNK) Kinase Inhibitors and Efficacy in Rodent Hypertension Models” (J Med Chem, 2017).

Data set [1] deals with T1, Serine/threonine-protein kinase WNK1 (Homo sapiens, UniProt Q9H4A3). Nature of the data set: Allosteric inhibition of recombinant human N-terminal GST-tagged WNK1 catalytic domain (1 to 491 residues) expressed in baculovirus expression system using fluorescein-labeled OSR1 peptide as substrate after 3 hrs by mobility shift assay.
Data set [2] concerns the target T1, Serine/threonine-protein kinase WNK1. Nature of the data set: Non-competitive inhibition of recombinant human N-terminal GST-tagged WNK1 (1 to 491 residues) expressed in baculovirus expression system using fluorescein-labeled OSR1 peptide as substrate measured every 3 mins from 90 to 250 mins in presence of varying concentration of ATP by Michaelis-Menten plot-based analysis.

A short description of data set [3]: Clearance in Sprague-Dawley rat at 0.5 mg/kg, iv measured up to 7 hrs post dose by HPLC analysis. It counts as ADME, organism-based. The settings on record: in vivo.
Data set [4] can be described thus: AUC in Sprague-Dawley rat at 1.5 mg/kg, po measured up to 7 hrs post dose by HPLC analysis. Further details: time < 7 hr, dose 1.5 mg/kg, route oral. The settings on record: in vivo. The data set is classed as ADME, organism-based.
The nature of data set [5]: Oral bioavailability in Sprague-Dawley rat at 1.5 mg/kg measured up to 7 hrs post dose by HPLC analysis. It counts as ADME, organism-based. The settings on record: in vivo.
The nature of data set [6]: Cmax in Sprague-Dawley rat at 1.5 mg/kg, po measured up to 7 hrs post dose by HPLC analysis. The data set is classed as ADME, organism-based. Also on record: dose 1.5 mg/kg, route oral. The settings on record: in vivo.
A short description of data set [7]: Equilibrium solubility of compound at pH 6.8. It counts as physicochemical. The settings on record: buffer.
Data set [8] deals with Mus musculus. The experiment in a line: Anti-hypertensive activity in human WNK1 transgenic FVB mouse assessed as reduction in systolic blood pressure at 30 mg/kg, po via gavage measured every 10 minutes for 15 seconds. It counts as functional, organism-based. The essentials:
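Conscious FVB mice transgenic for human WNK1, fitted with implanted radiotelemetry devices, received single oral doses. Systolic blood pressure was expressed as peak and time-weighted average change against the 24 h pre-dose baseline. Heart rate was also monitored. n = 4 per group, mean ± SEM, two-way ANOVA with Bonferroni post-test versus vehicle. Plasma exposure was measured in a separate cohort (n = 3).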

The target of data set [9] is T1, Serine/threonine-protein kinase WNK1. Nature of the data set: Allosteric inhibition of WNK1 (unknown origin) expressed in HEK293 cells co-expressing flag-OSR1 assessed as reduction in sorbitol-stimulated OSR1 phosphorylation preincubated with compound for 2.5 hrs followed co-administration with sorbitol measured after 1 hr by AlphaLISA assay. It counts as cell-based. On the technique in general: Alpha assays give light when donor and acceptor beads are brought close together.

Data set [10] is described as follows: Half life in rat liver microsomes. The data set is classed as ADME, microsome. On the technique in general: Microsomes from liver hold many membrane-bound enzymes, among them those of drug oxidation.
For data set [11], the system named is Rattus norvegicus. The experiment in a line: Anti-hypertensive activity in […] rat assessed as induction of natriuresis at 10 mg/kg, po administered as single dose on day 2,3 and 4 measured for 7 hrs post dose. It counts as functional, organism-based. The essentials:
(§1)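 Spontaneously hypertensive rats got single ascending oral doses on successive days (vehicle, then 10, 30, then 100 mg kg−1). Urine was collected in metabolic cages over 7 h for volume and sodium and potassium excretion. n = 4 per group, mean ± SEM, one-way ANOVA with Bonferroni post-test versus vehicle.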

In data set [12] the test system is Rattus norvegicus. The experiment in a line: Anti-hypertensive activity in […] rat assessed as induction of diuresis at 10 mg/kg, po administered as single dose on day 2,3 and 4 measured for 7 hrs post dose. It counts as functional, organism-based. The essentials:
as §1

Data set [13] in a line: Plasma concentration in human WNK1 transgenic FVB mouse at 30 mg/kg, po via gavage up to 7 hrs. It counts as ADME, organism-based. The essentials: (§2)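 A separate cohort of human WNK1-overexpressing FVB mice was dosed 30 mg kg−1 p.o. Venous blood samples were taken over time to 7 h for plasma drug concentration. n = 3.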
Data set [14] is described as follows: Ratio of Cp in human WNK1 expressing transgenic FVB mouse at 30 mg/kg, po to IC50 for WNK1 (unknown origin) expressed in HEK293 cells. A digest of the protocol: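 Separate PK cohort of FVB mice overexpressing human WNK1, given a single oral dose of 30 mg kg−1 (n = 3); venous blood sampled over time for plasma concentration. Plasma level compared against the cellular IC50 from AlphaLISA readout of WNK-mediated phosphorylation of exogenous OSR1 in HEK293 cells.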

Data set [15] can be described thus: Plasma concentration in human WNK1 transgenic FVB mouse at 30 mg/kg, po via gavage at 7 hrs post dose. It counts as ADME, organism-based. The essentials:
as §2

For data set [16], the system named is Rattus norvegicus. Nature of the data set: Anti-hypertensive activity in […] rat assessed as reduction in blood pressure at 100 mg/kg, po measured for 7 hrs post dose. It counts as functional, organism-based. The settings on record: tested as the 2H-labelled form.
Data set [17] concerns Rattus norvegicus. Nature of the data set: Increase in heart rate in […] rat at 100 mg/kg, po measured for 7 hrs post dose. It counts as functional, organism-based. The settings on record: tested as the 2H-labelled form.
In data set [18] the test system is Rattus norvegicus. The experiment in a line: Anti-hypertensive activity in […] rat assessed as induction of kaliuresis administered orally as single dose on day 2,3 and 4 measured for 7 hrs post dose. It counts as functional. The settings on record: tested as the 2H-labelled form. A digest of the protocol:
as §1

Data set [19] deals with Rattus norvegicus. Nature of the data set: Anti-hypertensive activity in […] rat assessed as induction of natriuresis administered orally as single dose on day 2,3 and 4 measured for 7 hrs post dose. The data set is classed as functional. The settings on record: tested as the 2H-labelled form. The essentials:
as §1

Data set [20] has as its system Rattus norvegicus. Nature of the data set: Anti-hypertensive activity in […] rat assessed as reduction in stroke volume at 100 mg/kg, po measured for 7 hrs post dose. It counts as functional, organism-based. The settings on record: tested as the 2H-labelled form.
The subject of data set [21] is Mus musculus. The experiment in a line: Anti-hypertensive activity in po dosed human WNK1 transgenic FVB mouse assessed as reduction in blood pressure administered via gavage measured every 10 minutes for 15 seconds after 6 to 12 hrs. It counts as functional, organism-based. The settings on record: tested as the 2H-labelled form. The essentials:
(§3)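 Conscious FVB mice overexpressing human WNK1, with implanted radiotelemetry devices, received single oral doses of 10, 30 or 100 mg kg−1. Systolic blood pressure was read as peak and time-weighted average against the 24 h before treatment. n = 4 per group, mean ± SEM, two-way ANOVA with Bonferroni post-test versus vehicle.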

Data set [22] concerns Mus musculus. The experiment in a line: Anti-hypertensive activity in human WNK1 transgenic FVB mouse assessed plasma concentration required for SBP reducing activity at 30 mg/kg, po via gavage measured after 7 hrs. The data set is classed as functional, organism-based. The settings on record: tested as the 2H-labelled form. The essentials:
as §2

The target of data set [23] is Tyrosine-protein kinase BTK (Homo sapiens) (UniProt Q06187). Nature of the data set: Inhibition of human full length BTK expressed in mammalian expression system at 10 uM by kinomescan assay. The essentials:
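Binding panel of 440 human kinases (KINOMEscan) at a 10 μM screening concentration. Percent inhibition per kinase, with >35% inhibition flagged as significant.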

Data set [24] addresses Tyrosine-protein kinase Fer (Homo sapiens) (UniProt P16591). Nature of the data set: Inhibition of human FER (542 to 822 residues) expressed in bacterial expression system at 10 uM by kinomescan assay. A digest of the protocol:
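KINOMEscan panel of 440 human kinases, with test compound screened at a single concentration of 10 μM. Read-out is percent inhibition. Hits above 35% inhibition are flagged.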

Data set [25] concerns Mus musculus. The experiment in a line: Anti-hypertensive activity in po dosed human WNK1 transgenic FVB mouse assessed as reduction in blood pressure administered via gavage measured every 10 minutes for 15 seconds after 2 hrs. The data set is classed as functional, organism-based. The settings on record: tested as the 2H-labelled form. The essentials: as §3
Data set [26] relates to Rattus norvegicus. The experiment in a line: Anti-hypertensive activity in SHR rat assessed as induction of diuresis administered orally as single dose on day 2,3 and 4 measured for 7 hrs post dose. It counts as functional. The settings on record: tested as the 2H-labelled form. A digest of the protocol:
as §1

The subject of data set [27] is Rattus norvegicus. The experiment in a line: Anti-hypertensive activity in […] rat assessed as reduction in total peripheral resistance at 100 mg/kg, po measured for 7 hrs post dose. The data set is classed as functional, organism-based. The settings on record: tested as the 2H-labelled form.
Data set [28] addresses T1, Serine/threonine-protein kinase WNK1. The experiment in a line: Allosteric inhibition of recombinant human N-terminal GST-tagged WNK1 catalytic domain (1 to 491 residues) expressed in baculovirus expression system using fluorescein-labeled OSR1 peptide as substrate after 3 hrs by HTRF assay. (In general: TR-FRET usually uses a lanthanide donor and a delayed reading to cut background.)

Structures are written as SMILES. ≈ marks a conversion by molar mass, not a printed value. Calls of active or inactive are those of the source. The calls are words filed in the database; no cut-off is given here.

T1 sequence (Q9H4A3 whole entry, the tested form may be a part): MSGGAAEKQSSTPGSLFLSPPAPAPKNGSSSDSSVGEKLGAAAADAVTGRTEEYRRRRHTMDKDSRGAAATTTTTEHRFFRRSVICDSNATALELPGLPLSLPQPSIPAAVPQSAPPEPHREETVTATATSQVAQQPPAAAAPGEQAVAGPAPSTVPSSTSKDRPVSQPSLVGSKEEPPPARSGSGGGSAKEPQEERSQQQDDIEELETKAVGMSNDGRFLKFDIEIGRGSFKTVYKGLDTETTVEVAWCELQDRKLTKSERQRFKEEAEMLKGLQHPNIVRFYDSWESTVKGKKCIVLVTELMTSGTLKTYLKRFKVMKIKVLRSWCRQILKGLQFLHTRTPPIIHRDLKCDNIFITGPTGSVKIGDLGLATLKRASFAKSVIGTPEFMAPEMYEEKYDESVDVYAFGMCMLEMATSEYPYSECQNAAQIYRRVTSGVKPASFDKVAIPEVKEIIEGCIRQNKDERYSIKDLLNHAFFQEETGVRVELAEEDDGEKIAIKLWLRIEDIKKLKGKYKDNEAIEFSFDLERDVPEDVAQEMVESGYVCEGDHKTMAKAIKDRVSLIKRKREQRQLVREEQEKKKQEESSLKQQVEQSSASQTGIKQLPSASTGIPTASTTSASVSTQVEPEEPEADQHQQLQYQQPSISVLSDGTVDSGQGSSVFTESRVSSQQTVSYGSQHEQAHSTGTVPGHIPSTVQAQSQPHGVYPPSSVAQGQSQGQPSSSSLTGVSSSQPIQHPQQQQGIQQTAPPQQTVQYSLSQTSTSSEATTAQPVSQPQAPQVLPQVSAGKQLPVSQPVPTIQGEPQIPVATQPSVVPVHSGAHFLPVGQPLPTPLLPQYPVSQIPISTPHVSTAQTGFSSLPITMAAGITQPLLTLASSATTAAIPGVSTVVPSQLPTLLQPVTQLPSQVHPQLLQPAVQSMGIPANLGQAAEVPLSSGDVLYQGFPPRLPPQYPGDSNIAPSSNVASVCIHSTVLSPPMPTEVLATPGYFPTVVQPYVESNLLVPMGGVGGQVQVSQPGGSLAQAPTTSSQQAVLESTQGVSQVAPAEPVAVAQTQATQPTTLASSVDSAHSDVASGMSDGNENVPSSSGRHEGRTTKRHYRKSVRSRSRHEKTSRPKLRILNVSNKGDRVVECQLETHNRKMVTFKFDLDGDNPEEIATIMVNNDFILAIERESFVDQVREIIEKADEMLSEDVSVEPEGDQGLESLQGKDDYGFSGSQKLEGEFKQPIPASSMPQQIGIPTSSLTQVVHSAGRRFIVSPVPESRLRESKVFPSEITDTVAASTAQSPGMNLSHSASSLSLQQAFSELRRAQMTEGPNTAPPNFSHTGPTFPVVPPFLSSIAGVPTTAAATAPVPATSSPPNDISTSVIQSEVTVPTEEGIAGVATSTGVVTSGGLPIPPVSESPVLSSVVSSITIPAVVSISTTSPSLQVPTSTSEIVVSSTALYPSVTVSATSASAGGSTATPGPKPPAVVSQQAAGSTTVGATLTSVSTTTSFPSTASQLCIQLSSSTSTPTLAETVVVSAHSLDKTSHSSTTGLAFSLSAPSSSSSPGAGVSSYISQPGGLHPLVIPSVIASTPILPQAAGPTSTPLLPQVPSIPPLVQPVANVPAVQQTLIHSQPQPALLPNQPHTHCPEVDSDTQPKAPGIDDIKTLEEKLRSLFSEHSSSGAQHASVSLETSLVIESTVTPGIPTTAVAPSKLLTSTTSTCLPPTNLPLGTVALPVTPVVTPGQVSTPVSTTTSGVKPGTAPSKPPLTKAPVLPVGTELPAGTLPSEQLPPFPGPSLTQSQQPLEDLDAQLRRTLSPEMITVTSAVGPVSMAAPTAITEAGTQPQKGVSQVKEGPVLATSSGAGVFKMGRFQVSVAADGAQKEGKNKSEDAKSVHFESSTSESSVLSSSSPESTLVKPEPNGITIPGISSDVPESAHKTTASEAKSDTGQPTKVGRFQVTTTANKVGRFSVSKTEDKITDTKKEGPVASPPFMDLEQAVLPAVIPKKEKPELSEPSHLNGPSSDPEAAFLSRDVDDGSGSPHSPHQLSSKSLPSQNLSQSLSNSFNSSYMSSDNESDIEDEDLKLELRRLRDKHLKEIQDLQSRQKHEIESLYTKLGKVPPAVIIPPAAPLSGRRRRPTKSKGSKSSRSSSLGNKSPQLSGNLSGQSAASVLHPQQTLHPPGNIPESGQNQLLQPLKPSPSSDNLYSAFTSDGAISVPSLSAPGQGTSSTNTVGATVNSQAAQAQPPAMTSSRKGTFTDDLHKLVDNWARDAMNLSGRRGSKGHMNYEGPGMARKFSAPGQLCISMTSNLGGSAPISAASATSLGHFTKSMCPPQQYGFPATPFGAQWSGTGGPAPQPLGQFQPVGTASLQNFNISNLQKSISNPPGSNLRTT
Chain of Tyrosine-protein kinase Fer (Homo sapiens) (P16591 whole entry, looked up, the tested form may be a part): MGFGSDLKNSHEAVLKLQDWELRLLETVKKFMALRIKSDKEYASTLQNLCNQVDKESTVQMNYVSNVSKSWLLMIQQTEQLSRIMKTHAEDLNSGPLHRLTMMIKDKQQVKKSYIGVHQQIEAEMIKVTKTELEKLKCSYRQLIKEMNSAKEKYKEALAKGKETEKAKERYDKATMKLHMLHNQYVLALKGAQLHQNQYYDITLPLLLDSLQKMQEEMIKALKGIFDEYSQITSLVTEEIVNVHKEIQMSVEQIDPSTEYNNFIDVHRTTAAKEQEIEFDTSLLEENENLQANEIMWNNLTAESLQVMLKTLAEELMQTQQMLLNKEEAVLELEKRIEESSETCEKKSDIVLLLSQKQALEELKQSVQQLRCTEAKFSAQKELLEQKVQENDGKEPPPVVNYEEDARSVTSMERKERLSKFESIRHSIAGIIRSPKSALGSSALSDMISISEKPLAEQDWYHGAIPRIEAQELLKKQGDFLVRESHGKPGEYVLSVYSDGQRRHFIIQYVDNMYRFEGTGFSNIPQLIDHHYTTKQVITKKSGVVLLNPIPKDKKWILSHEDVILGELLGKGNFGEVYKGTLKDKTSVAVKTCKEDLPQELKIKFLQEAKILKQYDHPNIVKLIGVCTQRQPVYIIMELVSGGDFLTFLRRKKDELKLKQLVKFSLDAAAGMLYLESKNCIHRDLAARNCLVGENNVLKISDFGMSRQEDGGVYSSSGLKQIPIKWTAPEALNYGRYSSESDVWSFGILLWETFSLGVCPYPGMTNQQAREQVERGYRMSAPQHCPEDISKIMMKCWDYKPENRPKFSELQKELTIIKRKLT
Chain of Tyrosine-protein kinase BTK (Homo sapiens) (Q06187 whole entry): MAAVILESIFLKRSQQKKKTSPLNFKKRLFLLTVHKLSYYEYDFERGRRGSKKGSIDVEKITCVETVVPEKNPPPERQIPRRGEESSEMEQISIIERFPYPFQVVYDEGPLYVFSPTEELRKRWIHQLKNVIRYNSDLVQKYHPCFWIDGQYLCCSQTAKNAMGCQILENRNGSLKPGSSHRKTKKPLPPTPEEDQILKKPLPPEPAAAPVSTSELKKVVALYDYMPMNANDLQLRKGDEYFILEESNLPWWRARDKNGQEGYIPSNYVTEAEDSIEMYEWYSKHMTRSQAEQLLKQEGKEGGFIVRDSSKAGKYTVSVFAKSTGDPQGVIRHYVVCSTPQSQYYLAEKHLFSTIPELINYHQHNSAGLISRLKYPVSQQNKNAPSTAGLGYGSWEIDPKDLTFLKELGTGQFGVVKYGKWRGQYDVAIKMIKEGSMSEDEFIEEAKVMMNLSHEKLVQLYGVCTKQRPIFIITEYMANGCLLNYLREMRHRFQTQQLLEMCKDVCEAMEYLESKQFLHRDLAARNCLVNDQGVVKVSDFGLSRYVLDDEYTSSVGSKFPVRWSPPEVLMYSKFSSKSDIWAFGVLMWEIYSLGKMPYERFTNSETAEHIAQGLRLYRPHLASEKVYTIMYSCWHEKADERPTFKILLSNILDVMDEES

On to `c1ccc(-c2cccc(-n3cc(CNCC4CCCCC4)c4ccccc43)c2)cc1`, for which the IC50 in data set [1] came out at 2140 nM.

Regarding `COc1cccc(-c2cccc(-n3cc(CNCC4CCCCC4)c4ccccc43)c2)c1`, in [2], the Ki is 32.4 nM. Also, in data set [1], the IC50 worked out at 162 nM.

For `CNc1nc(-c2cc(C(=O)N3CCN(Cc4ccc(Cl)cc4)CC3)ccn2)cs1`, the IC50 in data set [1] was found to be 106 nM.

The compound `CNc1nc(-c2ccc3c(c2)CCN3C(=O)c2ccccc2OCc2ccc(Cl)cc2)cs1` displayed a clearance in data set [3] of 108 mL/min/kg. Besides, the AUC at 7 h in data set [4] came to 0.014 µM·h. In addition, in [5], the bioavailability turned out to be 1.4%. Moreover, the 50% inhibitory concentration (IC50) in data set [1] was 420 nM. The compound also returned a peak concentration (Cmax) in data set [6] of 2 nM.

Regarding `COc1cccc(-c2cc(C(=O)N3CCN(Cc4ccccc4)CC3)c3ccccc3n2)c1`, in data set [1], the IC50 is 623 nM.

In data set [7], `COc1cccc(-c2cc(-n3cc(CNCC(C)C)c4ccccc43)c(C)cn2)c1` showed a thermodynamic solubility of 550 µM (≈ 220 µg/mL). Besides, in the data set with Mus musculus [8], the outcome was Active. In addition, the results for the IC50 in [9] and in [1] were 1390 nM and 95 nM, respectively. Also, the half-life in [10] is 15 min.

In the case of `N=C(N)NC(=O)c1nc(Cl)c(N)nc1N`, the result in the data set on Rattus norvegicus [11] and in the data set with Rattus norvegicus [12] was Active.

In [7], `[2H]C([2H])([2H])Nc1nc(-c2cc(C(=O)N3CCN(Cc4ccc(Cl)cc4)CC3)c(Cl)cn2)cs1` returned a thermodynamic solubility of 19 µM (≈ 8.84 µg/mL). Also, the values for the IC50 in data set [9] and in [1] were 589 nM and 6 nM, respectively. This compound displayed a half-life in [10] of 15 min. The compound further had a clearance in data set [3] of 24 mL/min/kg. Also, the AUC at 7 h in data set [4] stood at 0.811 µM·h. In data set [5], this compound showed a bioavailability of 45%. The concentration at 7 h in [13] and in [15] was 1000 nM each time. For the same compound, the Ratio in [14] was found to be 3. Further, the concentration in data set [6] peaked (Cmax) at 308 nM.

Take `CNc1nc(-c2cc(C(=O)N3CCN(Cc4ccc(Cl)cc4)CC3)c(Cl)cn2)cs1`: the outcome in the data set with Rattus norvegicus [16], in the data set with Rattus norvegicus [17], in the data set with Rattus norvegicus [20] and with Rattus norvegicus [27] was Active. For the same compound, in data set [7], the thermodynamic solubility was determined as 55 µM (≈ 25.4 µg/mL). Also, the Activity result with Rattus norvegicus [18], with Rattus norvegicus [19], with Mus musculus [21], in the data set on Mus musculus [25] and with Rattus norvegicus [26] was “Dose-dependent effect” throughout. Besides, the IC50 came out at 352 nM in [9] and 4 nM in data set [1]. In [10], this compound had a half-life of 13 min. The compound further came in with a clearance in data set [3] of 36 mL/min/kg. This compound also yielded an exposure (AUC) at 7 h in data set [4] of 0.279 µM·h. The compound also displayed a bioavailability in [5] of 21%. This compound had a Cp with Mus musculus [22] greater than 2 µM. For the same compound, the inhibition entry in data set [23] and in [24] was “Active” in each case. Moreover, in data set [6], the Cmax was 113 nM.

As to `COc1cccc(-c2cc(C(=O)N3CCN(Cc4ccc(Cl)cc4)CC3)ccn2)c1`, in data set [1], the IC50 was 971 nM.

Turning to `COc1cccc(-c2cc(C(=O)N(C)[C@@H]3CCN(Cc4ccc(Cl)cc4)C3)c3ccccc3n2)c1`, the IC50 in data set [1] stood at 750 nM.

`COc1cccc(-c2cc(-n3cc(CNCC4CCCCC4)c4cc(F)ccc43)ccn2)c1`: the concentration for half-maximal inhibition (IC50) in [28] came out at 39 nM.

As to `COc1cccc(-c2cc(-n3cc(CNCC4CCCCC4)c4ccccc43)ccn2)c1`, the IC50 in [1] turned out to be 60 nM.

The IC50 is the point on the concentration scale where inhibition reaches its midpoint. Broadly, the Ki is the equilibrium dissociation constant of an inhibitor or competing ligand from its target. A word on the clearance: it is a measure of how efficiently the substance is removed, as volume per time. A lower clearance goes with a low capacity for elimination. For orientation: AUC means concentration integrated over time. The bioavailability is dose-corrected exposure relative to a reference, in per cent. What is called Cmax is the highest concentration seen after dosing. A word on the thermodynamic solubility: it is solubility found after equilibrating the solid with the medium. The term half-life denotes how long it takes for the measured level to halve. High values mean slow loss, low ones fast loss.
